Measurements pooled from the literature.
Each line is one published result; the experiments were not run side by side. pEC50, pIC50: −log10 of the molar value. ≈ marks a conversion by molar mass, not a printed value.

SMILES | target or system | assay | test system | setting | measurement | result
COc1ccc(/C=C/c2coc3ccc(OC)cc3c2=O)cc1 | HSC-2 | cell growth or viability, MTT |  | 21 h | CC50 | 2.5 µM
Cc1cccc(-c2c(-c3ccccn3)nc3n2CCC3)c1 | Leishmania infantum | parasite growth |  | 5 days, intracellular, amastigote | pEC50 | 6.20
O=C(O)CN1C(=O)/C(=C/c2c3ccccc3c(-c3ccc(N(c4ccccc4)c4ccccc4)cc3)c3ccccc23)NC1=S | Streptococcus mutans | microbial killing, broth dilution | ATCC25175 |  | MBC | > 1000 µg/mL
CC(=O)N(c1ccc(F)cc1)c1c(-c2ccccn2)nc2ccccn12 | Leishmania infantum | parasite growth |  | intracellular, amastigote | pIC50 | < 4.19
COc1ccc(NC(=O)c2c(Nc3ccccc3)sc(C#N)c2NC(=O)CNc2ccc(C)cc2)cc1 | HCT-116 | cell growth or viability, SRB |  | 0.1 µM, 48 h | viability | 86.7%
O=C(O)CN1C(=O)/C(=C/c2ccc(-c3ccc(N(c4ccccc4)c4ccccc4)cc3)c3ccccc23)SC1=S | Streptococcus pyogenes | microbial killing, broth dilution | ATCC19615 |  | MBC | > 1000 µg/mL
COc1ccc(NC(=O)c2c(Nc3ccccc3)sc(C#N)c2NC(=O)CNc2ccc([N+](=O)[O-])cc2)cc1 | HCT-116 | cell growth or viability, SRB |  | 1 nM, 48 h | viability | 103%
O=C1NC(=S)N/C1=C\c1ccc(-c2ccc(N(c3ccccc3)c3ccccc3)cc2)c2ccccc12 | Streptococcus mutans | microbial killing, broth dilution | ATCC25175 |  | MBC | > 1000 µg/mL
CN(C)C(=O)c1ccc(-c2c(-c3ccccn3)nc3n2CCC3)cc1 | Leishmania infantum | parasite growth |  | 5 days, intracellular, amastigote | pEC50 | 4.40
COc1ccc2occ(/C=C/c3ccc(O)cc3)c(=O)c2c1 | HSC-2 | cell growth or viability, MTT |  | 7 h | CC50 | 5.5 µM
O=C1NC(=S)N/C1=C\c1ccc(-c2ccc(N(c3ccccc3)c3ccccc3)cc2)cc1 | Streptococcus pyogenes | microbial killing, broth dilution | ATCC19615 |  | MBC | > 1000 µg/mL
COc1ccc(NC(=O)c2c(Nc3ccccc3)sc(C(=O)NN=Cc3ccccc3)c2NC(C)=O)cc1 | HCT-116 | cell growth or viability, SRB |  | 10 µM, 48 h | viability | 64.2%
O=C1NC(=S)S/C1=C\c1ccc(-c2ccc(N(c3ccccc3)c3ccccc3)cc2)c2ccccc12 | Streptococcus pyogenes | microbial killing, broth dilution | ATCC19615 |  | MBC | > 1000 µg/mL
COc1ccc(-c2nc3ccc(OC)cn3c2N(C)c2ccc(F)cc2)nc1 | Leishmania infantum | parasite growth |  | 5 days, intracellular, amastigote | pEC50 | 6.10
COc1ccc(NC(=O)c2c(Nc3ccccc3)sc(C(=O)NN=Cc3ccc(OC)c(O)c3)c2NC(C)=O)cc1 | HCT-116 | cell growth or viability, SRB |  | 10 µM, 48 h | viability | 35.6%
c1ccc(-c2cn3ccccc3n2)nc1 | Leishmania infantum | parasite growth |  | intracellular, amastigote | pIC50 | 4.43
COc1ccc(NC(=O)c2c(Nc3ccccc3)sc(C#N)c2NC(=O)CNc2ccc(O)cc2)cc1 | HCT-116 | cell growth or viability, SRB |  | 1 µM, 48 h | viability | 77.8%
C[S+]([O-])c1ccc(-c2c(-c3ccccn3)nc3n2CCC3)cc1 (centres unmarked) | Leishmania infantum | parasite growth |  | 5 days, intracellular, amastigote | pEC50 | 4.70
O=C(O)CN1C(=O)/C(=C/c2ccc(-c3ccc(N(c4ccccc4)c4ccccc4)cc3)cc2)NC1=S | Streptococcus pyogenes | microbial growth, broth dilution | ATCC19615 |  | MIC | 31.3 µg/mL (≈ 61.9 µM)
COc1ccc(NC(=O)c2c(Nc3ccccc3)sc(C(=O)NN=Cc3ccc(Cl)cc3)c2NC(C)=O)cc1 | HCT-116 | cell growth or viability, SRB |  | 100 µM, 48 h | viability | 50.9%
